Holding throughout (type): functional
Test [1] relates to Spodoptera litura. In words: Antifeedant activity against fourth-instar larval stage of Spodoptera litura reared on castor leaves assessed as decrease in food consumption at 100 ug/cm2 after 48 hr by no-choice leaf disk assay relative to untreated control. The gist of the method:
(§1)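 Larvae reared on fresh castor leaves at 27 ± 1 °C, 65 ± 5% RH, 14:10 light:dark; freshly molted fourth instars used. Treated leaf disks placed with larvae in Petri dishes; leaf area consumed in treated and control disks measured by planimeter. Percent protection corrected for control by Singh and Panth formula; mean with standard deviation reported.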

Test [2] relates to Spodoptera litura. In words: Antifeedant activity against fourth-instar larval stage of Spodoptera litura reared on castor leaves assessed as decrease in food consumption at 150 ug/cm2 after 48 hr by no-choice leaf disk assay relative to untreated control. The method, boiled down: as §1
The subject of test [3] is Spodoptera litura. In words: Antifeedant activity against fourth-instar larval stage of Spodoptera litura reared on castor leaves assessed as decrease in food consumption at 50 ug/cm2 after 48 hr by no-choice leaf disk assay relative to untreated control. Also on record: scale not given: the % may be the effect or the level left. The gist of the method:
as §1

The test system of test [4] is Spodoptera litura. Description: Antifeedant activity against fourth-instar larval stage of Spodoptera litura reared on castor leaves assessed as decrease in food consumption at 50 to 150 ug/cm2 measured after 48 hr by no-choice leaf disk assay relative to untreated control. More on the design: scale not given: the % may be the effect or the level left. The method, boiled down:
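Larvae reared on fresh castor leaves at 27 ± 1 °C, 65 ± 5% relative humidity, 14:10 light:dark; freshly molted fourth-instar larvae used. No-choice leaf disk test in Petri dish at 150, 100 and 50 µg/cm2. Leaf area consumed measured by planimeter at 6, 12, 24 and 48 h in treated and control disks. Percent protection corrected for control protection; mean with standard deviation.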

Activity calls are given as the source filed them. No cut-off for these calls is given here.

For the compound `CCCCCCCCCCCCCCCCCC(=O)O[C@H]1CC[C@]2(C)[C@H]3CC=C4[C@@H]5CC(C)(C)CC[C@]5(C(=O)O)CC[C@@]4(C)[C@]3(C)CC[C@H]2C1(C)C`, the outcome with Spodoptera litura [1] and in the test with Spodoptera litura [2] was Active.

On to `C[C@H]1[C@H](C)CC[C@]2(C(=O)O)CC[C@]3(C)C(=CC[C@@H]4[C@@]5(C)CC[C@H](O)C(C)(C)[C@@H]5CC[C@]43C)[C@H]12` [URSOLIC ACID], for which the Activity is listed as 40% with Spodoptera litura [1] and above 50% in the test with Spodoptera litura [2].

`CCCCCCCCCCCCCCCC(=O)O[C@H]1CC[C@]2(C)[C@H]3CC=C4[C@@H]5[C@@H](C)[C@H](C)CC[C@]5(C(=O)O)CC[C@@]4(C)[C@]3(C)CC[C@H]2C1(C)C`: the Activity in the test on Spodoptera litura [3] is above 50%; in the test with Spodoptera litura [1], 40%; in the test with Spodoptera litura [2], above 50%.

Regarding `CCCCCCCCCCCCCCCCCC(=O)O[C@H]1CC[C@]2(C)[C@H]3CC=C4[C@@H]5[C@@H](C)[C@H](C)CC[C@]5(C(=O)O)CC[C@@]4(C)[C@]3(C)CC[C@H]2C1(C)C` [URS-12-ENE-28-CARBOXY-3BETA-OCTADECANOATE], the Activity with Spodoptera litura [3] is 74%; in the test with Spodoptera litura [1], 40%; with Spodoptera litura [2] it was above 50%.

In the case of `C/C=C(\C)C(=O)O[C@H]1C[C@@H](OC(C)=O)[C@@]2(C(=O)OC)CO[C@H]3[C@@H](O)[C@@](C)([C@]45O[C@@]4(C)[C@H]4C[C@@H]5O[C@@H]5OC=C[C@@]54O)[C@H]4[C@]1(CO[C@]4(O)C(=O)OC)[C@@H]32` [AZADIRACTIN], the Activity with Spodoptera litura [1] is 40%; in the test on Spodoptera litura [2], above 50%; with Spodoptera litura [4], 81%.

Consider `CC1(C)CC[C@]2(C(=O)O)CC[C@]3(C)C(=CC[C@@H]4[C@@]5(C)CC[C@H](O)C(C)(C)[C@@H]5CC[C@]43C)[C@@H]2C1` [OLEANOLIC_ACID], for which the Activity with Spodoptera litura [1] worked out at 40%. Also, the result in the test with Spodoptera litura [2] was Active.

Regarding `CCCCCCCCCCCCCCCC(=O)O[C@H]1CC[C@]2(C)[C@H]3CC=C4[C@@H]5CC(C)(C)CC[C@]5(C(=O)O)CC[C@@]4(C)[C@]3(C)CC[C@H]2C1(C)C` [OLEAN-12-ENE-28-CARBOXY-3BETA-HEXADECANOATE], the figures for the Activity in the test with Spodoptera litura [3], in the test with Spodoptera litura [1] and in the test with Spodoptera litura [2] were 71%, 40% and above 50%, respectively.

Regarding `CCCCCCCCCCCCCC(=O)O[C@H]1CC[C@]2(C)[C@H]3CC=C4[C@@H]5[C@@H](C)[C@H](C)CC[C@]5(C(=O)O)CC[C@@]4(C)[C@]3(C)CC[C@H]2C1(C)C` [URS-12-ENE-28-CARBOXY-3BETA-TETRADECANOATE], the Activity in the test with Spodoptera litura [3] was above 50%; in the test with Spodoptera litura [1] it was 40%; with Spodoptera litura [2] it was above 50%.

`CCCCCCCCCCCC(=O)O[C@H]1CC[C@]2(C)[C@H]3CC=C4[C@@H]5[C@@H](C)[C@H](C)CC[C@]5(C(=O)O)CC[C@@]4(C)[C@]3(C)CC[C@H]2C1(C)C` [URS-12-ENE-28-CARBOXY-3BETA-DODECANOATE]: the Activity in the test with Spodoptera litura [1] is listed as 40%; in the test with Spodoptera litura [2] it was above 50%.

The values are drawn from ChEMBL document CHEMBL3044910, “Antifeedant activity of some pentacyclic triterpene acids and their fatty acid ester analogues” (2003).
